Reference: ChEMBL document CHEMBL4346684, “Synthesis and structure-bactericidal activity relationships of non-ketolides: 9-Oxime clarithromycin 11,12-cyclic carbonate featured with three-to eight-atom-length spacers at 3-OH” (Eur J Med Chem, 2019)
Values after ≈ are worked out from the molar mass of the structure shown.

What was measured:
Assay type in all cases: functional
Streptococcus pneumoniae [1] = assay: Antimicrobial activity against erythromycin-susceptible Streptococcus pneumoniae ATCC 49619 incubated in CAMHB medium for 20 to 24 hrs by two-fold microbroth dilution method
Streptococcus pneumoniae [2] = assay: Antimicrobial activity against mef-encoded erythromycin resistant Streptococcus pneumoniae PU09 incubated in CAMHB medium for 20 to 24 hrs by two-fold microbroth dilution method
Haemophilus influenzae [3] = assay: Antimicrobial activity against azithromycin-susceptible Haemophilus influenzae ATCC 49247 incubated in HTM broth medium for 20 to 24 hrs by two-fold microbroth dilution method
Streptococcus pyogenes [4] = assay: Ratio of MBC to MIC for inducibly erythromycin resistant Streptococcus pyogenes 01-968 expressing i-ermA
Staphylococcus aureus [5] = assay: Bactericidal activity against constitutively erythromycin resistant and methicillin-resistant Staphylococcus aureus PU20 expressing c-ermC assessed as reduction in colony formation incubated in CAMHB medium for 20 hrs followed by 24 hrs subculturing in the medium without test compound
Haemophilus influenzae [6] = assay: Ratio of MBC to MIC for azithromycin-susceptible Haemophilus influenzae ATCC 49247
Streptococcus pyogenes [7] = assay: Bactericidal activity against inducibly erythromycin resistant Streptococcus pyogenes 01-968 expressing i-ermA assessed as reduction in colony formation incubated in CAMHB medium for 20 to 24 hrs followed by 24 hrs subculturing in the medium without test compound
Streptococcus pyogenes [8] = assay: Antimicrobial activity against inducibly erythromycin resistant Streptococcus pyogenes 01-968 expressing i-ermA incubated in CAMHB medium for 20 to 24 hrs by two-fold microbroth dilution method
Streptococcus pneumoniae [9] = assay: Ratio of MBC to MIC for mef-encoded erythromycin resistant Streptococcus pneumoniae PU09
Staphylococcus aureus [10] = assay: Antimicrobial activity against constitutively erythromycin resistant and methicillin resistant Staphylococcus aureus PU20 expressing c-ermC incubated in CAMHB medium for 20 hrs by two-fold microbroth dilution method; conditions: PU20, 20 h
Method in brief: (§1)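 Purified fresh Staphylococcus isolate at about 5×10^5 CFU/ml final in CAMHB, 35 °C for 20 h. Each run included ATCC strains and reference antibiotics as QC, plus an antibiotic-free growth control.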

Staphylococcus aureus [11] = assay: Ratio of MBC to MIC for inducibly erythromycin-resistant and methicillin resistant Staphylococcus aureus PU32 expressing i-ermA
Streptococcus pneumoniae [12] = assay: Bactericidal activity against mef-encoded erythromycin resistant Streptococcus pneumoniae PU09 assessed as reduction in colony formation incubated in CAMHB medium for 20 to 24 hrs followed by 24 hrs subculturing in the medium without test compound
Haemophilus influenzae [13] = assay: Bactericidal activity against azithromycin-susceptible Haemophilus influenzae ATCC 49247 assessed as reduction in colony formation incubated in HTM broth medium for 20 to 24 hrs followed by 24 hrs subculturing in the medium without test compound
Streptococcus pneumoniae [14] = assay: Ratio of MBC to MIC for erythromycin-susceptible Streptococcus pneumoniae ATCC 49619
Streptococcus pneumoniae [15] = assay: Bactericidal activity against erythromycin-susceptible Streptococcus pneumoniae ATCC 49619 assessed as reduction in colony formation incubated in CAMHB medium for 20 to 24 hrs followed by 24 hrs subculturing in the medium without test compound
Staphylococcus aureus [16] = assay: Bactericidal activity against inducibly erythromycin-resistant and methicillin resistant Staphylococcus aureus PU32 expressing i-ermA assessed as reduction in colony formation incubated in CAMHB medium for 20 hrs followed by 24 hrs subculturing in the medium without test compound
Staphylococcus aureus [17] = assay: Antimicrobial activity against inducibly erythromycin-resistant and methicillin resistant Staphylococcus aureus PU32 expressing i-ermA incubated in CAMHB medium for 20 hrs by two-fold microbroth dilution method; conditions: PU32, 20 h; method in brief: as §1

CC[C@H]1OC(=O)[C@H](C)[C@@H](OC(=O)NCCCc2ccc3c(c2)c(=O)c(C(=O)O)cn3C2CC2)[C@H](C)[C@@H](O[C@@H]2O[C@H](C)C[C@H](N(C)C)[C@H]2O)[C@](C)(OC)C[C@@H](C)/C(=N\OC)[C@H](C)[C@H]2OC(=O)O[C@@]21C
MIC (Streptococcus pneumoniae [1]): 1 µg/mL (≈ 1.04 µM)
MIC (Streptococcus pneumoniae [2]): 2 µg/mL (≈ 2.09 µM)
MIC (Haemophilus influenzae [3]): 256 µg/mL (≈ 267 µM)
Ratio (Streptococcus pyogenes [4]): 2
MBC (Staphylococcus aureus [5]): > 256 µg/mL
Ratio (Haemophilus influenzae [6]): 1
MBC (Streptococcus pyogenes [7]): 8 µg/mL (≈ 8.36 µM)
MIC (Streptococcus pyogenes [8]): 4 µg/mL (≈ 4.18 µM)
Ratio (Streptococcus pneumoniae [9]): 4
MIC (Staphylococcus aureus [10]): 256 µg/mL (≈ 267 µM)
Ratio (Staphylococcus aureus [11]): >8
MBC (Streptococcus pneumoniae [12]): 8 µg/mL (≈ 8.36 µM)
MBC (Haemophilus influenzae [13]): 256 µg/mL (≈ 267 µM)
Ratio (Streptococcus pneumoniae [14]): 2
MBC (Streptococcus pneumoniae [15]): 2 µg/mL (≈ 2.09 µM)
MBC (Staphylococcus aureus [16]): > 256 µg/mL
MIC (Staphylococcus aureus [17]): 32 µg/mL (≈ 33.4 µM)

CC[C@H]1OC(=O)[C@H](C)[C@@H](OC(=O)CCNCCCc2cccnc2)[C@H](C)[C@@H](O[C@@H]2O[C@H](C)C[C@H](N(C)C)[C@H]2O)[C@](C)(OC)C[C@@H](C)/C(=N\OC)[C@H](C)[C@H]2OC(=O)O[C@@]21C
MIC (Streptococcus pneumoniae [1]): 1 µg/mL (≈ 1.2 µM)
MIC (Streptococcus pneumoniae [2]): 2 µg/mL (≈ 2.4 µM)
MIC (Haemophilus influenzae [3]): 256 µg/mL (≈ 307 µM)
Ratio (Streptococcus pyogenes [4]): >8
MBC (Staphylococcus aureus [5]): > 256 µg/mL
Ratio (Haemophilus influenzae [6]): 1
MBC (Streptococcus pyogenes [7]): > 4 µg/mL
MIC (Streptococcus pyogenes [8]): 0.5 µg/mL (≈ 0.599 µM)
Ratio (Streptococcus pneumoniae [9]): 2
MIC (Staphylococcus aureus [10]): 256 µg/mL (≈ 307 µM)
Ratio (Staphylococcus aureus [11]): >8
MBC (Streptococcus pneumoniae [12]): 4 µg/mL (≈ 4.79 µM)
MBC (Haemophilus influenzae [13]): 256 µg/mL (≈ 307 µM)
Ratio (Streptococcus pneumoniae [14]): 8
MBC (Streptococcus pneumoniae [15]): 8 µg/mL (≈ 9.58 µM)
MBC (Staphylococcus aureus [16]): > 256 µg/mL
MIC (Staphylococcus aureus [17]): 32 µg/mL (≈ 38.3 µM)

CC[C@H]1OC(=O)[C@H](C)[C@@H](OC(=O)NCC#Cc2cccnc2)[C@H](C)[C@@H](O[C@@H]2O[C@H](C)C[C@H](N(C)C)[C@H]2O)[C@](C)(OC)C[C@@H](C)/C(=N\OC)[C@H](C)[C@H]2OC(=O)O[C@@]21C
MIC (Streptococcus pneumoniae [1]): 0.03 µg/mL (≈ 0.0374 µM)
MIC (Streptococcus pneumoniae [2]): 0.5 µg/mL (≈ 0.623 µM)
MIC (Haemophilus influenzae [3]): > 256 µg/mL
Ratio (Streptococcus pyogenes [4]): 4
MBC (Streptococcus pyogenes [7]): 4 µg/mL (≈ 4.98 µM)
MIC (Streptococcus pyogenes [8]): 1 µg/mL (≈ 1.25 µM)
Ratio (Streptococcus pneumoniae [9]): 4
MIC (Staphylococcus aureus [10]): > 256 µg/mL
Ratio (Staphylococcus aureus [11]): >8
MBC (Streptococcus pneumoniae [12]): 2 µg/mL (≈ 2.49 µM)
Ratio (Streptococcus pneumoniae [14]): 2
MBC (Streptococcus pneumoniae [15]): 0.062 µg/mL (≈ 0.0772 µM)
MBC (Staphylococcus aureus [16]): > 128 µg/mL
MIC (Staphylococcus aureus [17]): 16 µg/mL (≈ 19.9 µM)

C=CCNCCC(=O)O[C@H]1[C@H](C)[C@@H](O[C@@H]2O[C@H](C)C[C@H](N(C)C)[C@H]2O)[C@](C)(OC)C[C@@H](C)/C(=N\OC)[C@H](C)[C@H]2OC(=O)O[C@]2(C)[C@@H](CC)OC(=O)[C@@H]1C
MIC (Streptococcus pneumoniae [1]): 1 µg/mL (≈ 1.32 µM)
MIC (Streptococcus pneumoniae [2]): 4 µg/mL (≈ 5.29 µM)
MIC (Haemophilus influenzae [3]): 256 µg/mL (≈ 339 µM)
Ratio (Streptococcus pyogenes [4]): >8
Ratio (Haemophilus influenzae [6]): 1
MBC (Streptococcus pyogenes [7]): > 8 µg/mL
MIC (Streptococcus pyogenes [8]): 1 µg/mL (≈ 1.32 µM)
MIC (Staphylococcus aureus [10]): > 256 µg/mL
Ratio (Staphylococcus aureus [11]): >8
MBC (Streptococcus pneumoniae [12]): 8 µg/mL (≈ 10.6 µM)
MBC (Haemophilus influenzae [13]): 256 µg/mL (≈ 339 µM)
Ratio (Streptococcus pneumoniae [14]): 2
MBC (Streptococcus pneumoniae [15]): 2 µg/mL (≈ 2.65 µM)
MBC (Staphylococcus aureus [16]): > 256 µg/mL
MIC (Staphylococcus aureus [17]): 32 µg/mL (≈ 42.3 µM)

C#CCNCCC(=O)O[C@H]1[C@H](C)[C@@H](O[C@@H]2O[C@H](C)C[C@H](N(C)C)[C@H]2O)[C@](C)(OC)C[C@@H](C)/C(=N\OC)[C@H](C)[C@H]2OC(=O)O[C@]2(C)[C@@H](CC)OC(=O)[C@@H]1C
MIC (Streptococcus pneumoniae [1]): 0.13 µg/mL (≈ 0.172 µM)
MIC (Streptococcus pneumoniae [2]): 2 µg/mL (≈ 2.65 µM)
MIC (Haemophilus influenzae [3]): 128 µg/mL (≈ 170 µM)
Ratio (Streptococcus pyogenes [4]): >8
MBC (Staphylococcus aureus [5]): > 256 µg/mL
Ratio (Haemophilus influenzae [6]): 1
MBC (Streptococcus pyogenes [7]): > 4 µg/mL
MIC (Streptococcus pyogenes [8]): 0.5 µg/mL (≈ 0.663 µM)
Ratio (Streptococcus pneumoniae [9]): 2
MIC (Staphylococcus aureus [10]): 256 µg/mL (≈ 340 µM)
Ratio (Staphylococcus aureus [11]): >8
MBC (Streptococcus pneumoniae [12]): 4 µg/mL (≈ 5.31 µM)
MBC (Haemophilus influenzae [13]): 128 µg/mL (≈ 170 µM)
Ratio (Streptococcus pneumoniae [14]): 8
MBC (Streptococcus pneumoniae [15]): 1 µg/mL (≈ 1.33 µM)
MBC (Staphylococcus aureus [16]): > 128 µg/mL
MIC (Staphylococcus aureus [17]): 16 µg/mL (≈ 21.2 µM)
